Here are results for 24 compounds from ChEMBL document CHEMBL4007465, “1,4-Substituted Triazoles as Nonsteroidal Anti-Androgens for Prostate Cancer Treatment” (J Med Chem, 2017).

In series [1] the target is T1, Androgen receptor (Homo sapiens) (UniProt P10275).
T1 sequence (whole entry): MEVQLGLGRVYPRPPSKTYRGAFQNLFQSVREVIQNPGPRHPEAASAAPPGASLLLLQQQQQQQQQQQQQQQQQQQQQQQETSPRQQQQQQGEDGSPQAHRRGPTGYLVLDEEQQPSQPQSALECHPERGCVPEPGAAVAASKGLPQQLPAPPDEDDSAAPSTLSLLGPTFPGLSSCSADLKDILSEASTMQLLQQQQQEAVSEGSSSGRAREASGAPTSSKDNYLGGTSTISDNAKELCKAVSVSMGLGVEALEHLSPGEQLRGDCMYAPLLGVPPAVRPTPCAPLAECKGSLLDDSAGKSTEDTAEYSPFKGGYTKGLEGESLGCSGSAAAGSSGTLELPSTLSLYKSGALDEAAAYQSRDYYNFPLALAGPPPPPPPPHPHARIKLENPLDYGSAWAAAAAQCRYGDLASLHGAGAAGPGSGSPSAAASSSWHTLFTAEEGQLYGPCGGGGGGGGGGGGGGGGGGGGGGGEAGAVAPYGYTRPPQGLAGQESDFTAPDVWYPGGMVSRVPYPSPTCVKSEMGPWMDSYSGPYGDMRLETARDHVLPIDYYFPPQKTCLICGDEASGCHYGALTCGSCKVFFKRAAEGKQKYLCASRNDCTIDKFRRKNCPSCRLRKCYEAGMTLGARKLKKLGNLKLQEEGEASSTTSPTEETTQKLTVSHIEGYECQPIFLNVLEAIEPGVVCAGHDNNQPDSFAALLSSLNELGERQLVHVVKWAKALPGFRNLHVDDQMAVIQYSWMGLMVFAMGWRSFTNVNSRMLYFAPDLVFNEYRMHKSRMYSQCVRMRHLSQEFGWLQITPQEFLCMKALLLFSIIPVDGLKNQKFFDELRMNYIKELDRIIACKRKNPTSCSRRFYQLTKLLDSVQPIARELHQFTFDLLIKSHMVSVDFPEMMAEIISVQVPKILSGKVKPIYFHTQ
The experiment in a line: Antagonist activity at androgen receptor in human LNCAP cells assessed as reduction in PSA mRNA expression at 10 uM after 24 hrs by RT-qPCR analysis relative to control. In kind it is cell-based. A digest of the protocol: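 LNCaP cells treated 24 h after seeding with 10 μM compound for 24 h at 37 °C. RNA extracted, cDNA made from equal RNA amounts, then SYBR Green RT-qPCR for PSA. Normalised to 18S rRNA, relative levels by comparative Ct method versus untreated cells. Run in triplicate.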
For orientation: Real-time PCR tracks product formation cycle by cycle.

In series [2] the target is T1, Androgen receptor (Homo sapiens).
Series [3] is described as follows: Antagonist activity at androgen receptor V7 mutant in human CW22Rv1 cells assessed as cell growth inhibition after 72 hrs by SRB assay. In kind it is cell-based. (In general: The SRB assay estimates cell density from bound dye.)
The subject of series [4] is Homo sapiens [UNDEFINED MUTATION]. The experiment in a line: Antagonist activity at androgen receptor V7 mutant in human CW22Rv1 cells assessed as cell death after 144 hrs by SRB assay. In kind it is cell-based. A digest of the protocol: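 CW22Rv1 (RPMI 1640, 10% FBS, 1% glutamine) plated at 1700 cells/well; 24 h after seeding, drug exposure 0.02–20 μM for 144 h. Sulforhodamine B read at 490 nm. LC50 = concentration killing 50% of cells, i.e. OD treated below OD at time of drug addition (Monks formula). Octuplicate wells, three independent experiments, mean ± SD.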

For series [5] the test system is unchanged. Put plainly: Antagonist activity at androgen receptor V7 mutant in human CW22Rv1 cells assessed as cell growth inhibition after 144 hrs by SRB assay. Format: cell-based. In short, it runs like this: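 SRB assay on CW22Rv1 cells grown in RPMI 1640 with 10% FBS and 1% glutamine. Cells plated at 1700/well and exposed 24 h after seeding for 144 h to 0.02–20 μM. OD read at 490 nm. GI50 is the concentration giving 50% growth inhibition by the Monks formula relative to time-zero and untreated OD. Octuplicate wells, three independent experiments, mean ± SD.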

Series [6] has as its system Mus musculus. Put plainly: Toxicity in nude CD1 mouse xenografted with human CW22Rv1 cells assessed as mortality at 50 mg/kg administered through oral gavage dosed qd for 5 days a week for 3 weeks. Format: organism-based. The settings on record: in vivo. In short, it runs like this:
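Eight-week-old male CD-1 nude mice, 5 per group, given CW22Rv1 cells (5 × 10^6 in saline) sc in right flank on day 0. From day 1, oral gavage at 50 mg/kg (10 mL/kg) in DMSO/Cremophor/PBS (10/5/85), daily 5 days/week for 3 weeks. Vehicle controls. Toxicity scored as deaths per group, with body weight loss.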

For series [7], the species on record is Homo sapiens. Put plainly: Potency index, ratio of enzalutamide IC50 to compound IC50 for antagonist activity at AR V7 mutant in human CW22Rv1 cells assessed as cell growth inhibition. Format: cell-based. A digest of the protocol: (§1)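 CW22Rv1 growth-inhibition assay: cells exposed 24 h after seeding to 0.5–100 μM for 72 h, then counted with a Coulter counter. IC50 is the concentration causing 50% growth inhibition, taken from dose–response curves. Run in triplicate, three independent experiments, mean ± SD. Ratios divide the reference IC50 by the compound IC50.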

Series [8] in a line: Antitumor activity against human CW22Rv1 cells xenografted in nude CD1 mouse assessed as tumor volume inhibition at 50 mg/kg administered through oral gavage dosed qd for 5 days a week measured on day 7. In kind it is functional. In short, it runs like this: (§2)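 Male CD-1 nude (nu/nu) mice, 8 weeks old, given 5 × 10^6 CW22Rv1 cells in saline s.c. in the right flank on day 0. Randomized, 5 per group. From day 1, before tumors were palpable, 50 mg/kg by oral gavage at 10 mL/kg in DMSO/Cremophor/PBS (10/5/85), qdx5/wx3w. Vehicle controls. Tumor volume by caliper as a × b²/2. TVI is the maximum value. Body weight loss monitored.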

The species named for series [9] is Homo sapiens. Put plainly: Potency index, ratio of (R)-bicalutamide IC50 to compound IC50 for antagonist activity at AR V7 mutant in human CW22Rv1 cells assessed as cell growth inhibition. In kind it is cell-based. A digest of the protocol: as §1
In series [10] the test system is Mus musculus. The experiment in a line: Toxicity in nude CD1 mouse xenografted with human CW22Rv1 cells assessed as body weight loss at 50 mg/kg administered through oral gavage dosed qd for 5 days a week for 3 weeks. Format: organism-based. Conditions: in vivo. A digest of the protocol:
as §2

The target of series [11] is T1, Androgen receptor (Homo sapiens). Put plainly: Antagonist activity at androgen receptor in human LNCAP cells assessed as cell death after 144 hrs by SRB assay. In kind it is cell-based. In short, it runs like this:
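LNCaP cells in RPMI with 10% FBS and 1% glutamine, 5000 cells/well, exposed 24 h after seeding for 144 h to 0.02–20 μM. Read by SRB, OD 490 nm. LC50 is the concentration killing 50% of cells, i.e. treated OD below time-zero OD, per the Monks formula. Octuplicate wells, three independent experiments, mean ± SD.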

For orientation: inhibition means the share of the control response that was lost under treatment. The GI50 is the concentration at which growth is held to half of that of the control. Usually pIC50 stands for −log10 of the IC50, conventionally taken in molar units. For orientation: LC50 means the concentration that kills 50% of the test population.

The structures appear in SMILES notation. pIC50: −log10 of the molar value. Calls of active or inactive are those of the source. The calls are words filed in the database; no cut-off is given here. Bounds are passed on as bounds.

Turning to `N#Cc1ccc(-n2cc(-c3cccc(F)c3F)nn2)cc1C(F)(F)F`, the inhibition in series [1] amounted to 38%. In the case of `N#Cc1ccc(-n2cc(CSc3ccc(F)cc3)nn2)cc1C(F)(F)F`, the inhibition in series [1] is greater than 65%. The compound also displayed a GI50 in series [2] of 16.8 µM.

`N#Cc1ccc(-n2nnc(COc3ccc([N+](=O)[O-])cc3C(F)(F)F)c2I)cc1C(F)(F)F`: in series [1], the inhibition entry was “inactive”. Same read-out and setting: the result for `O=[N+]([O-])c1ccc(OCc2cn(-c3cccc(C(F)(F)F)c3)nn2)c(C(F)(F)F)c1` reads “inactive”; that for `N#Cc1ccc(-n2cc(COc3ccccc3[N+](=O)[O-])nn2)cc1C(F)(F)F`, greater than 65%. Regarding `N#Cc1ccc(OCc2cn(CC(=O)Nc3ccc(Cl)c(C(F)(F)F)c3)nn2)cc1`, in series [1], the inhibition entry is “inactive”. Besides, the negative-log IC50 (pIC50) in [3] is 5.09. In series [4], the LC50 stood at 23.1 µM. Besides, the 50% growth inhibitory concentration (GI50) in series [5] is 8.25 µM; in series [11], 15.7 µM; in series [2], 5.09 µM. Moreover, the Activity entry with Mus musculus [6] is reported as “Non-Toxic”; with Mus musculus [10], 0%. The Ratio IC50 in the series filed under Homo sapiens [7] turned out to be 4.4; in the series listed under Homo sapiens [9], 3.8. In series [8], the “%max” value is given as 60%. In the case of `N#Cc1ccc(-n2cc(COc3cccc(C(F)(F)F)c3F)nn2)cc1C(F)(F)F`, in series [1], the inhibition entry is “inactive”. `C[C@](O)(CS(=O)(=O)c1ccc(F)cc1)C(=O)Nc1ccc(C#N)c(C(F)(F)F)c1` [(R)-BICALUTAMIDE]: the pIC50 in [3] is 4.50.

In the case of `CNC(=O)c1ccc(N2C(=S)N(c3ccc(C#N)c(C(F)(F)F)c3)C(=O)C2(C)C)cc1F` [ENZALUTAMIDE], in series [3], the negative-log IC50 (pIC50) was 4.45. Besides, the results for the Activity result with Mus musculus [6] and in the series with Mus musculus [10] were “Non-Toxic” and 0%, respectively. Also, the “%max” value in [8] was determined as 43%. For the compound `CC(O)c1c(COc2ccc(C#N)cc2)nnn1-c1ccc(C#N)c(C(F)(F)F)c1` (stereo not given), the inhibition in [1] is greater than 65%. As for `N#Cc1ccc(-n2cc(COc3ccc(F)c(C(F)(F)F)c3)nn2)cc1C(F)(F)F`, the inhibition result in series [1] is “inactive”. For `N#Cc1ccc(NC(=O)Cn2cc(CSc3ccc(F)cc3)nn2)cc1C(F)(F)F`, in series [1], the inhibition result was “inactive”.

In the case of `N#Cc1ccc(-n2cc(COc3ccc(C(F)(F)F)cc3)nn2)cc1C(F)(F)F`, in series [1], the inhibition result was “inactive”. As for `N#Cc1ccc(-n2cc(COc3ccc([N+](=O)[O-])cc3)nn2)cc1C(F)(F)F`, the inhibition in series [1] is greater than 65%. Same read-out and setting: next, `N#Cc1ccc(NC(=O)Cn2cc(COc3ccc(F)cc3)nn2)cc1C(F)(F)F`: “inactive”. `N#Cc1ccc(-n2cc(-c3cccc(Cl)c3F)nn2)cc1C(F)(F)F`: the inhibition result in series [1] is “inactive”. As to `N#Cc1ccc(OCc2cn(-c3ccc(C#N)c(C(F)(F)F)c3)nn2)cc1`, the inhibition in [1] is greater than 65%. On the same count and under the same terms, the result for `N#Cc1ccc(-n2cc(COc3ccccc3)nn2)cc1C(F)(F)F` reads greater than 65%; that for `N#Cc1ccc(-n2cc(COc3cccc(C(F)(F)F)c3)nn2)cc1C(F)(F)F`, “inactive”; that for `N#Cc1ccc(-n2cc(-c3cccc(C(F)(F)F)c3F)nn2)cc1C(F)(F)F`, “inactive”. `N#Cc1ccc(-n2cc(COc3ccc(F)cc3)nn2)cc1C(F)(F)F`: the inhibition in [1] is greater than 65%. Moreover, in [2], the GI50 came out at 19.2 µM. For the compound `N#Cc1ccccc1OCc1cn(-c2ccc(C#N)c(C(F)(F)F)c2)nn1`, the inhibition in series [1] was greater than 65%. Consider `N#Cc1ccc(-n2cc(COc3ccc([N+](=O)[O-])cc3C(F)(F)F)nn2)cc1C(F)(F)F`, for which the inhibition result in series [1] was “inactive”.

Consider `N#Cc1ccc(OCc2cn(CC(=O)Nc3ccc(C#N)c(C(F)(F)F)c3)nn2)cc1`, for which the inhibition in [1] is 70%. Growth in [2] was halved (GI50) at 6.42 µM.
